{"data": "Measurements pooled from the literature", "mraY": "mraY (Staphylococcus aureus, UniProt Q2FZ93)", "note": "Lines come from different studies, so protocols differ."}
{"Compound": "CCCC[C@H](NC(=O)[C@H](Cc1c[nH]c2ccccc12)N(C)C(=O)C1(O)C[C@H](O)[C@@H](NC(C)=O)[C@H]([C@H](O)[C@H](O)CO)O1)C(=O)N[C@@H](CC(=O)O)C(=O)N[C@@H](Cc1cccc(Br)c1)C(N)=O (stereo partly drawn)", "target": "Gastrin/cholecystokinin type B receptor (CCKBR, Homo sapiens, UniProt P32239)", "assay": "β-arrestin recruitment, agonist", "system": "HTLA", "measurement": "Emax", "result": "102%"}
{"Compound": "NC/C(=C\\F)COc1cccc(Cn2c(=S)[nH]c(=O)c3[nH]cnc32)c1", "target": "B1 bradykinin receptor (BDKRB1, Homo sapiens, UniProt P46663)", "assay": "ligand displacement, radioligand", "setting": "10 µM", "measurement": "inhibition", "result": "< 50%"}
{"Compound": "CCCCCCC#Cc1cncc(-c2nnc(SCc3cc([N+](=O)[O-])cc([N+](=O)[O-])c3)n2C2CCNCC2)c1", "target": "mraY", "assay": "cell-free assay, inhibitor", "setting": "250 µM", "measurement": "inhibition", "result": "> 80%"}
{"Compound": "CCN1/C(=C/C(C)=O)Sc2ccc(F)cc21", "target": "B2 bradykinin receptor (BDKRB2, Homo sapiens, UniProt P30411)", "assay": "ligand displacement, radioligand", "setting": "10 µM", "measurement": "inhibition", "result": "0%"}
{"Compound": "Cc1cc(-c2ccnc3[nH]cc(F)c23)cc(F)c1[C@@]1(O)[C@H](C)CN(C2CCS(=O)(=O)CC2)C[C@@H]1C", "target": "Rho-associated protein kinase 1 (ROCK1, Homo sapiens, UniProt Q13464)", "assay": "enzyme activity, inhibitor", "setting": "15 nM", "measurement": "remaining activity", "result": "31.3%"}
{"Compound": "C1=C/COCc2cc(ccc2OCCN2CCCC2)Nc2nccc(n2)-c2cccc(c2)COC/1", "target": "Receptor-type tyrosine-protein kinase FLT3 (FLT3, Homo sapiens, UniProt P36888, R834Q)", "assay": "binding", "setting": "0.1 µM", "measurement": "remaining binding", "result": "17%"}
{"Compound": "C[C@H](NC(=O)C(=O)Nc1ccccc1C(C)(C)C)C(=O)N[C@@H](CC(=O)O)C(=O)COc1c(F)c(F)cc(F)c1F", "target": "Caspase-4 (CASP4, Homo sapiens, UniProt P49662)", "assay": "enzyme activity, inhibitor", "measurement": "kinact/KI", "result": "19200 M⁻¹ s⁻¹"}
{"Compound": "C[C@]1(O)CCCN(c2nc(Nc3ccc(S(=O)(=O)N[C@H]4CC[C@H](CN5CCN(c6ccc(C7CCC(=O)NC7=O)cc6F)CC5)CC4)cc3F)ncc2C(F)(F)F)C1 (stereo partly drawn)", "target": "BMP-2-inducible protein kinase (BMP2K, Homo sapiens, UniProt Q9NSY1)", "assay": "binding, competition with immobilised ligand", "setting": "1 µM", "measurement": "remaining binding", "result": "74%"}
{"Compound": "CCCCCCC#Cc1cncc(-c2nnc(SCc3ccc([N+](=O)[O-])o3)n2CCO)c1", "target": "mraY", "assay": "cell-free assay, inhibitor", "setting": "250 µM", "measurement": "inhibition", "result": "61%"}
{"Compound": "CCCCC(=O)Nc1ccc(-c2ccc3ncn(CCC)c(=O)c3c2)cn1", "target": "Atypical kinase COQ8B, mitochondrial (COQ8B, Homo sapiens, UniProt Q96D53)", "assay": "binding, competition with immobilised ligand", "setting": "0.5 µM", "measurement": "remaining binding", "result": "99%"}
{"Compound": "CCCCCCC#Cc1cncc(-c2nnc(SCc3ccc([N+](=O)[O-])cc3)n2CCCN)c1", "target": "mraY", "assay": "cell-free assay, inhibitor", "setting": "250 µM", "measurement": "inhibition", "result": "82%"}
{"Compound": "Cc1cc(S(=O)(=O)N[C@H]2CC[C@H](CN3CCN(c4ccc(C5CCC(=O)NC5=O)cc4F)CC3)CC2)ccc1Nc1ncc(C(F)(F)F)c(N2CCC[C@](C)(O)C2)n1 (stereo partly drawn)", "target": "Aurora kinase C (AURKC, Homo sapiens, UniProt Q9UQB9)", "assay": "binding, competition with immobilised ligand", "setting": "1 µM", "measurement": "remaining binding", "result": "50%"}
{"Compound": "CCCCCCC#Cc1cncc(-c2nnc(SCc3ccc(Cl)cc3)n2CCCN)c1", "target": "mraY", "assay": "cell-free assay, inhibitor", "setting": "250 µM", "measurement": "inhibition", "result": "34%"}
{"Compound": "C[C@]1(O)CCCN(c2nc(Nc3ccc(S(=O)(=O)N[C@H]4CC[C@H](CN5CCN(c6ccc(C7CCC(=O)NC7=O)cc6F)CC5)CC4)cc3Cl)ncc2C(F)(F)F)C1 (stereo partly drawn)", "target": "Serine/threonine-protein kinase DCLK3 (DCLK3, Homo sapiens, UniProt Q9C098)", "assay": "binding, competition with immobilised ligand", "setting": "1 µM", "measurement": "remaining binding", "result": "52%"}
{"Compound": "COc1ccc2oc(-c3ccc4nc(N)oc4c3)c/c(=N\\c3ccccc3NC(=O)CCN)c2c1", "target": "Mitogen-activated protein kinase kinase kinase 8 (MAP3K8, Homo sapiens, UniProt P41279)", "assay": "binding", "setting": "1 µM", "measurement": "remaining binding", "result": "104%"}
